Consider six compounds from ChEMBL document CHEMBL1145984 (J Med Chem, 2003).

In general, Ki refers to the equilibrium dissociation constant of an inhibitor or competing ligand from its target. Read a high Ki as weaker binding.

The assay concerns the target T1, Aminopeptidase N (Sus scrofa, UniProt P15145).
T1 sequence (P15145 whole entry): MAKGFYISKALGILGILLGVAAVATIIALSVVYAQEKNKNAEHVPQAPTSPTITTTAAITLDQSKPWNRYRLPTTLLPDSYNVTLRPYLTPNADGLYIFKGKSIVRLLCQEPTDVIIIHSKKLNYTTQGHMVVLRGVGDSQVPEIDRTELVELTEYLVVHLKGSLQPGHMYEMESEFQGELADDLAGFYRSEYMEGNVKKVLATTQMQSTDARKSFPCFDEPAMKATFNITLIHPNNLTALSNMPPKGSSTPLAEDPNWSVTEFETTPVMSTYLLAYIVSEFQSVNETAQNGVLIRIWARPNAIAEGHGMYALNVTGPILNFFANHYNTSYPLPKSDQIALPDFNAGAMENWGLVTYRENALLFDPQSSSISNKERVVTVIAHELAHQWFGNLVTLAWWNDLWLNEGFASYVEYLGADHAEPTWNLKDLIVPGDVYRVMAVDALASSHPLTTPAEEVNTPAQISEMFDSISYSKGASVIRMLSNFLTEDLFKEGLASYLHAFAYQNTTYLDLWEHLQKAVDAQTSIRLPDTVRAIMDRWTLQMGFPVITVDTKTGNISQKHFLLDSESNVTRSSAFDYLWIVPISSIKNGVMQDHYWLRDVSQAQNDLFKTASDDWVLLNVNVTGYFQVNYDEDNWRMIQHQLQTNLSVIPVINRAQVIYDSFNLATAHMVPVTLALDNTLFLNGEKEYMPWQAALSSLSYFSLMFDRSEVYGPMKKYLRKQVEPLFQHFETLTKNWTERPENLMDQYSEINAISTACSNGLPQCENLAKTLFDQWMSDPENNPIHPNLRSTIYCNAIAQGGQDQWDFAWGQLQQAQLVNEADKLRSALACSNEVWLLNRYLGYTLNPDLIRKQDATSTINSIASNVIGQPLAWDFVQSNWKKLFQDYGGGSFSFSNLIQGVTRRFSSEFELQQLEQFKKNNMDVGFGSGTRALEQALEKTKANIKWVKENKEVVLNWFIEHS
The assay is described as follows: Binding affinity towards aminopeptidase N (APN) from pig kidney. In a few lines:
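Porcine kidney APN (lyophilized, diluted in 50 mM potassium phosphate pH 7.2; 4 µg/mL final), inhibitor preincubated 60 min at room temperature, inhibitor solutions adjusted to pH 7.5. L-leucine p-nitroanilide 0.05–0.6 mM final starts reaction; A405 followed 10 min at 25 °C. Ki from Lineweaver-Burk plots of initial linear velocities, 3–4 inhibitor concentrations, each measured twice.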

`CC(C)CC(CP(=O)(O)C(N)CCc1ccccc1)C(=O)O` (stereo unspecified) returned a Ki of 1010 nM.

`NC(CCc1ccccc1)P(=O)(O)CC(Cc1ccccc1)C(=O)O` (stereo unspecified) came in with a Ki of 276 nM.

Turning to `CC(C)CC(N)P(=O)(O)CCC(=O)O` (stereo unspecified), the Ki was determined as 1410 nM.

`NC(CCc1ccccc1)P(=O)(O)CC(Cc1ccc(O)cc1)C(=O)O` (stereo unspecified): the Ki was determined as 36 nM.

In turn, `CC(C)CC(N)P(=O)(O)O` (stereo unspecified) showed a Ki of 55000 nM.

As to `CC(C)CC(CP(=O)(O)C(N)CC(C)C)C(=O)O` (stereo in doubt; 27), the Ki was 1020 nM.
